Consider 7 compounds from ChEMBL document CHEMBL1151733, “Pirinixic acid derivatives as novel dual inhibitors of microsomal prostaglandin E2 synthase-1 and 5-lipoxygenase” (J Med Chem, 2008).

Activity calls are given as the source filed them. The rule behind the calls is not given here.

Assay [1] deals with T1, Polyunsaturated fatty acid 5-lipoxygenase (Homo sapiens, UniProt P09917).
T1 sequence (P09917 whole entry): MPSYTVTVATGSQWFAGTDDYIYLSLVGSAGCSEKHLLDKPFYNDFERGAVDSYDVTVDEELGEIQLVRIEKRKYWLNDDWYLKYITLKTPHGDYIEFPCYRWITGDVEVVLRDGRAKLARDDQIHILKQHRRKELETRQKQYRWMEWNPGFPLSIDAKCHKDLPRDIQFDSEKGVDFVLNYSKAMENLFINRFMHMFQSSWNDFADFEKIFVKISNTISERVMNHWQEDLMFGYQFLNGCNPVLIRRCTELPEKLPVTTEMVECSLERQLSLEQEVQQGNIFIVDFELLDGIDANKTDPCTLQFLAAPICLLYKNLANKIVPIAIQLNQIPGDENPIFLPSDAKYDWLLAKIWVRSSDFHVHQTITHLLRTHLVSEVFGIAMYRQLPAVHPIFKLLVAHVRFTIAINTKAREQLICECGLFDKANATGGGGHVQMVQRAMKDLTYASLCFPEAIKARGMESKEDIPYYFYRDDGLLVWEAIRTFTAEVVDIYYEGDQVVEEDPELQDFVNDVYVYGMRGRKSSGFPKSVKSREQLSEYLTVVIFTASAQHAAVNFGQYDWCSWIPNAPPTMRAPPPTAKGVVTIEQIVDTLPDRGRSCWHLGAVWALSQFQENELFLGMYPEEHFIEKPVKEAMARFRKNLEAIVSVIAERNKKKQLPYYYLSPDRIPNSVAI
The assay can be described thus: Inhibition of human recombinant 5-LO expressed in Escherichia coli by cell-free assay. The method, boiled down: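 Human 5-LO expressed in E. coli MV1190 (pT3-5LO) at 27 °C, partially purified from the 100000g lysate supernatant. Held in PBS pH 7.4 with 1 mM EDTA and 1 mM ATP with compound for 10 min at 4 °C, warmed 30 s at 37 °C, then started with 2 mM CaCl₂ plus 20 µM AA. After 10 min at 37 °C, stopped with cold methanol; products measured by HPLC.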

For assay [2], the target named is T1, Polyunsaturated fatty acid 5-lipoxygenase. The assay can be described thus: Inhibition of 5-LO in PMNL cells. Type of assay: cell-based. In a few lines: (§1)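 Freshly isolated human PMNL from leukocyte concentrates of healthy donors, 5 × 10⁶ cells/mL in PBS pH 7.4 with 1 mg/mL glucose and 1 mM CaCl₂. Preincubated with compound 15 min at RT, then stimulated with 2.5 µM A23187 plus 20 µM AA for 10 min at 37 °C. Stopped with methanol; LTB₄, its all-trans isomers and 5-H(P)ETE quantified by HPLC with PGB₁ internal standard.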

Assay [3] has as its target T2, Polyunsaturated fatty acid 5-lipoxygenase (Homo sapiens) (UniProt P09917).
T2 sequence (whole entry): T1 sequence (P09917 whole entry)
The assay can be described thus: Inhibition of 5-LO in human PMNL cells at 10 uM relative to control. The format is cell-based. Also on record: scale not given: the % may be the effect or the level left. In a few lines: as §1

Assay [4] concerns the target T3, Prostaglandin G/H synthase 2 (Homo sapiens) (UniProt P35354).
T3 sequence (whole entry): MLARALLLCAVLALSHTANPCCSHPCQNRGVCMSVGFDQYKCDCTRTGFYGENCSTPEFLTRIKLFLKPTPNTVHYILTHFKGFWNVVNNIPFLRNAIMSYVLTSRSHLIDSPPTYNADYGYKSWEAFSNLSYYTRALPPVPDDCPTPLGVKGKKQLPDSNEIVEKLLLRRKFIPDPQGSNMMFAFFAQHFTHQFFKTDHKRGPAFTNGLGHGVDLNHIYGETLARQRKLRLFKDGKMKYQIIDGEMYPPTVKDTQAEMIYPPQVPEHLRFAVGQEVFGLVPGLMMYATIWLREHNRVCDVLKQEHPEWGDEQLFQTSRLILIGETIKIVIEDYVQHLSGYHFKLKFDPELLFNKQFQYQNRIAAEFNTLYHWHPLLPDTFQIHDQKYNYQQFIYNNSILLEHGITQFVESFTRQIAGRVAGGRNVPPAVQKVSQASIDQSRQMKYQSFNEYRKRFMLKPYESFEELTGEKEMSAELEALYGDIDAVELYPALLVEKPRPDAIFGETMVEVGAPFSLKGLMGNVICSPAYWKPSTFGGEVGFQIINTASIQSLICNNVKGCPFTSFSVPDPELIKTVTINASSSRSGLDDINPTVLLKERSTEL
Put plainly: Inhibition of human recombinant COX2 assessed as remaining activity at 10 uM relative to control. The method, boiled down: (§2)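 Ovine COX-1 (50 units) or human recombinant COX-2 (20 units) in 100 mM Tris pH 8 with 5 mM glutathione, 5 µM hemoglobin and 100 µM EDTA. Compound preincubation 5 min at 4 °C, then prewarming 60 s at 37 °C. AA added at 5 µM for COX-1 or 2 µM for COX-2, reacted 5 min at 37 °C. 12-HHT extracted and quantified by HPLC. Mean ± SE, n = 3.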

The target in assay [5] is T4, Prostaglandin G/H synthase 2 (Homo sapiens, UniProt P35354).
T4 sequence (P35354 whole entry): T3 sequence (whole entry)
The assay can be described thus: Inhibition of human recombinant COX2. The method, boiled down:
as §2

For assay [6], the target named is T5, Prostaglandin E synthase (Homo sapiens, UniProt O14684).
T5 sequence (O14684 whole entry): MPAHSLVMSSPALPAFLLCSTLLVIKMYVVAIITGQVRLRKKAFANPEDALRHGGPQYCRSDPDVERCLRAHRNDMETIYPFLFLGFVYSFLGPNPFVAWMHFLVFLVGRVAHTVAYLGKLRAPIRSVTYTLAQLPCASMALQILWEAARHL
The assay can be described thus: Inhibition of PGES1 in human A549 cell microsome assessed as PGE2 formation by cell-free assay. In a few lines: (§3)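 Microsomes from A549 cells grown with IL-1β (1 ng/mL, 72 h), diluted in 0.1 M potassium phosphate pH 7.4 with 2.5 mM glutathione. Compound or DMSO added 15 min before PGH₂ (20 µM final). Reaction ran 1 min at 4 °C and was stopped with FeCl₂/citric acid. PGE₂ isolated by C18 SPE, then RP-HPLC with UV at 195 nm against 11β-PGE₂ internal standard.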

Assay [7] deals with T6, Prostaglandin E synthase (Homo sapiens) (UniProt O14684).
T6 sequence (whole entry): T5 sequence (O14684 whole entry)
The assay can be described thus: Inhibition of PGES1 in human A549 cell microsome assessed as PGE2 formation at 10 uM by cell-free assay relative to control. Also on record: scale not given: the % may be the effect or the level left. The method, boiled down: as §3

In assay [8] the target is T7, Prostaglandin G/H synthase 1 (Ovis aries) (UniProt P05979).
T7 sequence (whole entry): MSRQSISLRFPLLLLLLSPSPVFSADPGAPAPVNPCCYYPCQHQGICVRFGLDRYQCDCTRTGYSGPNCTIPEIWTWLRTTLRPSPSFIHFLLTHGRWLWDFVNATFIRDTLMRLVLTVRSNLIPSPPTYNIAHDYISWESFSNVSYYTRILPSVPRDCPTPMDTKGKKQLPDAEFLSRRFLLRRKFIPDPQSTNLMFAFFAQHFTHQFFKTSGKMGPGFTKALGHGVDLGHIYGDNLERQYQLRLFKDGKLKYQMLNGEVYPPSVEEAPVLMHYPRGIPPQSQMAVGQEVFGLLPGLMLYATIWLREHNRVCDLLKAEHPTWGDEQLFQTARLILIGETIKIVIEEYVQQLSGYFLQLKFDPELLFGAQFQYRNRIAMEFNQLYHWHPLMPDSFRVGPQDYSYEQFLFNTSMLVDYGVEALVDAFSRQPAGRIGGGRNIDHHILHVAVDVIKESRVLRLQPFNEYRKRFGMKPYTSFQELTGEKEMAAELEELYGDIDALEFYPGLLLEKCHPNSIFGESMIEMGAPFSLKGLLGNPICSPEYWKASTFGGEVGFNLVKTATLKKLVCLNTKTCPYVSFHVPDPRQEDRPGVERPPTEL
The assay can be described thus: Inhibition of ovine COX1 assessed as remaining activity at 10 uM relative to control. The method, boiled down: as §2

Assay [9] has as its target T8, Prostaglandin G/H synthase 1 (Ovis aries, UniProt P05979).
T8 sequence (P05979 whole entry): T7 sequence (whole entry)
Put plainly: Inhibition of ovine COX1. The method, boiled down:
as §2

Assay [10] has as its target T6, Prostaglandin E synthase (Homo sapiens). As to conditions: A549, 33 uM.
Assay [11] has the same target. The assay can be described thus: Inhibition of mPGES1 in human A549 cells assessed as inhibition of IL-1-beta-induced PGE2 formation at 5 uM by cell-intact assay. The format is cell-based. The method, boiled down:
(§4)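 A549 cells stimulated with IL-1β for 72 h; 2 × 10⁶ cells in 0.5 mL PBS with 1 mM CaCl₂, preincubated with compound 10 min at 37 °C. Stimulated with 2.5 µM A23187, 1 µM AA and [³H]AA (18.4 kBq) for 15 min at 37 °C. Supernatant acidified; [³H]PGE₂ separated by SPE/RP-HPLC and counted by scintillation. Vehicle 0.1% DMSO; mean ± SE, n = 3.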

For assay [12] the target is unchanged. The assay can be described thus: Inhibition of mPGES1 in human A549 cells assessed as inhibition of IL-1-beta-induced PGE2 formation at 10 uM by cell-intact assay. The format is cell-based. The method, boiled down:
as §4

Consider `CCCCCCC(Sc1nc(Cl)cc(Nc2cc(C)c(-c3ccccc3)cc2OC)n1)C(=O)O` (stereo unspecified), for which the IC50 in assay [1] is 2000 nM; in [2], 500 nM; in [5], above 10000 nM; in assay [6] it was 2100 nM; in [9], above 10000 nM. The Activity in assay [3] is 3.1%; in assay [4], 53.7%; in assay [7] it was 24.9%; in assay [8] it was 71.2%.

Take `CCCCCCC(Sc1nc(Cl)cc(Nc2ccc(-c3ccccc3)cc2)n1)C(=O)O` (stereo unspecified): the IC50 is 1500 nM in assay [1]; 700 nM in assay [2]; above 10000 nM in [5]; 1600 nM in [6]; above 10000 nM in [9]. In addition, the Activity in [3] is 4.1%; in assay [4] it was 57.1%; in [7], 21.7%; in assay [8], 52.3%.

In the case of `CCCCCCC(Sc1nc(Cl)cc(Nc2ccc3ncccc3c2)n1)C(=O)OCC` (stereo unspecified), the Activity in assay [4] was found to be 61.7%; in assay [7], 39.1%; in assay [8], 69.5%. Besides, the IC50 in assay [5] was above 10000 nM; in [6], 5600 nM; in assay [9] it was above 10000 nM.

For `CC(C)c1ccc2c(c1)c(SC(C)(C)C)c(CC(C)(C)C(=O)O)n2Cc1ccc(Cl)cc1`, the IC50 in assay [2] was 90 nM; in assay [5], above 10000 nM; in assay [9], above 10000 nM. Also, the outcome in assay [3] was inactive. For the same compound, the Activity in assay [7] worked out at 26%. Moreover, the inhibition in assay [10] was found to be 63%.

In the case of `Cc1ccc(-c2cc(C(F)(F)F)nn2-c2ccc(S(N)(=O)=O)cc2)cc1`, the result in assay [11] was Active.

Regarding `CCCCCCC(Sc1nc(Cl)cc(NCc2ccc(-c3ccccc3)cc2)n1)C(=O)O` (stereo unspecified), the IC50 in assay [1] is 2000 nM; in assay [2] it was 1000 nM; in assay [5], above 10000 nM; in assay [9], above 10000 nM. Moreover, the Activity in assay [3] worked out at 3%; in assay [4], 61.3%; in assay [7], 21.8%; in assay [8] it was 67.3%.

For the compound `COc1ccc2c(c1)c(CC(=O)O)c(C)n2C(=O)c1ccc(Cl)cc1`, the outcome in assay [12] was Active. The Activity in assay [8] amounted to 19%.
